How the values were obtained:
Mus musculus [1] = assay: Dose administered perorally which causes a fall of 3 degrees C in mean rectal temperature in group of 5 mice; format: functional
Outline: (§1)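 Male CDI mice, 25–32 g, housed singly; rectal temperature read by thermocouple probe at 2.5 cm depth, three baseline readings at 20–30 min intervals, then every 15 min after dosing. ED3 read graphically as the dose giving a 3 °C fall in mean rectal temperature, groups of five; 95% confidence intervals given.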

Mus musculus [2] = assay: Dose administered subcutaneously which causes a fall of 3 degrees C in mean rectal temperature in group of 5 mice; format: functional; outline: as §1
[3] = molecular target: Muscarinic acetylcholine receptor; assay: The compound was tested in vitro for central muscarinic acetylcholine receptor affinity to displace [3H]oxotremorine-M from rat cerebral cortex; Value ranges from 190-280; format: tissue-based
[4] = molecular target: Muscarinic acetylcholine receptor; assay: The compound was tested in vitro for central muscarinic acetylcholine receptor affinity to displace [3H]quinuclidinyl benzilate from rat cerebral cortex; Value ranges from 44000-60000; format: tissue-based
[5] = molecular target: T1, Muscarinic acetylcholine receptor (Rattus norvegicus) (UniProt P08482+P08483+P08485+P08911+P10980); assay: Relative binding of QNB and OXO-M to muscarininc receptors (ratio of IC50); format: protein assay
Outline: (§2)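 Ratio of IC50 for [3H]QNB displacement to IC50 for [3H]OXO-M displacement in rat cerebral cortex membranes. [3H]QNB at 0.27 nM; [3H]OXO-M at 2 nM with 2 mM MgCl2. Both incubated at 37 °C for 30 min in 50 mM Tris pH 7.7.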

[6] = molecular target: Muscarinic acetylcholine receptor; assay: The compound was tested in vitro for central muscarinic acetylcholine receptor affinity to displace [3H]quinuclidinyl benzilate from rat cerebral cortex; Value ranges from 1700-2000; format: tissue-based
[7] = molecular target: Muscarinic acetylcholine receptor; assay: The compound was tested in vitro for central muscarinic acetylcholine receptor affinity to displace [3H]oxotremorine-M from rat cerebral cortex; Value ranges from 6-29; format: tissue-based
[8] = molecular target: Muscarinic acetylcholine receptor; assay: The compound was tested in vitro for central muscarinic acetylcholine receptor affinity to displace [3H]oxotremorine-M from rat cerebral cortex; Value ranges from 950-1000; format: tissue-based
[9] = molecular target: Muscarinic acetylcholine receptor; assay: The compound was tested in vitro for central muscarinic acetylcholine receptor affinity to displace [3H]quinuclidinyl benzilate from rat cerebral cortex; Value ranges from 15000-25000; format: tissue-based
[10] = molecular target: T1, Muscarinic acetylcholine receptor (Rattus norvegicus); assay: It is the ratio of IC50 (QNB) to that of IC50 (OXO-M); format: protein assay; outline: as §2
[11] = molecular target: Muscarinic acetylcholine receptor; assay: The compound was tested in vitro for central muscarinic acetylcholine receptor affinity to displace [3H]oxotremorine-M from rat cerebral cortex; Value ranges from 93-280; format: tissue-based
[12] = molecular target: Muscarinic acetylcholine receptor; assay: The compound was tested in vitro for central muscarinic acetylcholine receptor affinity to displace [3H]quinuclidinyl benzilate from rat cerebral cortex; Value ranges from 48000-100000; format: tissue-based
[13] = molecular target: Muscarinic acetylcholine receptor; assay: The compound was tested in vitro for central muscarinic acetylcholine receptor affinity to displace [3H]quinuclidinyl benzilate from rat cerebral cortex; Value ranges from 16000-36000; format: tissue-based
[14] = molecular target: Muscarinic acetylcholine receptor; assay: The compound was tested in vitro for central muscarinic acetylcholine receptor affinity to displace [3H]oxotremorine-M from rat cerebral cortex; Value ranges from 440-600; format: tissue-based
[15] = molecular target: Muscarinic acetylcholine receptor; assay: The compound was tested in vitro for central muscarinic acetylcholine receptor affinity to displace [3H]oxotremorine-M from rat cerebral cortex; Value ranges from 41-48; format: tissue-based
[16] = molecular target: Muscarinic acetylcholine receptor; assay: The compound was tested in vitro for central muscarinic acetylcholine receptor affinity to displace [3H]quinuclidinyl benzilate from rat cerebral cortex; Value ranges from 2300-2600; format: tissue-based
[17] = molecular target: Muscarinic acetylcholine receptor; assay: The compound was tested in vitro for central muscarinic acetylcholine receptor affinity to displace [3H]oxotremorine-M from rat cerebral cortex; Value ranges from 100-150; format: tissue-based
[18] = molecular target: Muscarinic acetylcholine receptor; assay: The compound was tested in vitro for central muscarinic acetylcholine receptor affinity to displace [3H]quinuclidinyl benzilate from rat cerebral cortex; Value ranges from 3900-5800; format: tissue-based
[19] = molecular target: Muscarinic acetylcholine receptor; assay: The compound was tested in vitro for central muscarinic acetylcholine receptor affinity to displace [3H]oxotremorine-M from rat cerebral cortex; Value ranges from 1.6-3.9; format: tissue-based
[20] = molecular target: Muscarinic acetylcholine receptor; assay: The compound was tested in vitro for central muscarinic acetylcholine receptor affinity to displace [3H]quinuclidinyl benzilate from rat cerebral cortex; Value ranges from 930-1100; format: tissue-based
[21] = molecular target: Muscarinic acetylcholine receptor; assay: The compound was tested in vitro for central muscarinic acetylcholine receptor affinity to displace [3H]quinuclidinyl benzilate from rat cerebral cortex; Value ranges from 1800-3000; format: tissue-based
[22] = molecular target: Muscarinic acetylcholine receptor; assay: The compound was tested in vitro for central muscarinic acetylcholine receptor affinity to displace [3H]oxotremorine-M from rat cerebral cortex; Value ranges from 25-31; format: tissue-based
[23] = molecular target: Muscarinic acetylcholine receptor; assay: The compound was tested in vitro for central muscarinic acetylcholine receptor affinity to displace [3H]quinuclidinyl benzilate from rat cerebral cortex; Value ranges from 15000-45000; format: tissue-based
[24] = molecular target: Muscarinic acetylcholine receptor; assay: The compound was tested in vitro for central muscarinic acetylcholine receptor affinity to displace [3H]oxotremorine-M from rat cerebral cortex; Value ranges from 73-120; format: tissue-based
[25] = molecular target: Muscarinic acetylcholine receptor; assay: The compound was tested in vitro for central muscarinic acetylcholine receptor affinity to displace [3H]quinuclidinyl benzilate from rat cerebral cortex; Value ranges from 1300-2300; format: tissue-based
[26] = molecular target: Muscarinic acetylcholine receptor; assay: The compound was tested for muscarinic acetylcholine receptor affinity to displace [3H]oxotremorine-M from rat cerebral cortex; Value ranges from 250-280; format: tissue-based
[27] = molecular target: Muscarinic acetylcholine receptor; assay: The compound was tested in vitro for central muscarinic acetylcholine receptor affinity to displace [3H]oxotremorine-M from rat cerebral cortex; Value ranges from 200-340; format: tissue-based
[28] = molecular target: Muscarinic acetylcholine receptor; assay: The compound was tested in vitro for central muscarinic acetylcholine receptor affinity to displace [3H]quinuclidinyl benzilate from rat cerebral cortex; Value ranges from 2800-6300; format: tissue-based
[29] = molecular target: Muscarinic acetylcholine receptor; assay: The compound was tested in vitro for central muscarinic acetylcholine receptor affinity to displace [3H]oxotremorine-M from rat cerebral cortex; Value ranges from 75-80; format: tissue-based
[30] = molecular target: Muscarinic acetylcholine receptor; assay: The compound was tested in vitro for central muscarinic acetylcholine receptor affinity to displace [3H]quinuclidinyl benzilate from rat cerebral cortex; Value ranges from 11000-14000; format: tissue-based
[31] = molecular target: Muscarinic acetylcholine receptor; assay: The compound was tested in vitro for central muscarinic acetylcholine receptor affinity to displace [3H]oxotremorine-M from rat cerebral cortex; Value ranges from 36-85; format: tissue-based
[32] = molecular target: Muscarinic acetylcholine receptor; assay: The compound was tested in vitro for central muscarinic acetylcholine receptor affinity to displace [3H]quinuclidinyl benzilate from rat cerebral cortex; Value ranges from 29000-33000; format: tissue-based
[33] = molecular target: Muscarinic acetylcholine receptor; assay: The compound was tested in vitro for central muscarinic acetylcholine receptor affinity to displace [3H]oxotremorine-M from rat cerebral cortex; Value ranges from 14-27; format: tissue-based
[34] = molecular target: Muscarinic acetylcholine receptor; assay: The compound was tested in vitro for central muscarinic acetylcholine receptor affinity to displace [3H]quinuclidinyl benzilate from rat cerebral cortex; Value ranges from 6200-6700; format: tissue-based
[35] = molecular target: Muscarinic acetylcholine receptor; assay: The compound was tested in vitro for central muscarinic acetylcholine receptor affinity to displace [3H]oxotremorine-M from rat cerebral cortex; Value ranges from 650-1900; format: tissue-based
[36] = molecular target: Muscarinic acetylcholine receptor; assay: The compound was tested in vitro for central muscarinic acetylcholine receptor affinity to displace [3H]quinuclidinyl benzilate from rat cerebral cortex; Value ranges from 8000-17000; format: tissue-based
Mus musculus [37] = assay: Dose administered subcutaneously which causes a fall of 3 degrees C in mean rectal temperature in group of 5 mice.; format: functional; outline: as §1
[38] = molecular target: Muscarinic acetylcholine receptor; assay: The compound was tested in vitro for central Muscarinic acetylcholine receptor affinity to displace [3H]quinuclidinyl benzilate from rat cerebral cortex; Value ranges from […]; format: tissue-based
[39] = molecular target: Muscarinic acetylcholine receptor; assay: The compound was tested in vitro for central Muscarinic acetylcholine receptor affinity to displace [3H]oxotremorine-M from rat cerebral cortex; Value ranges from 12-18; format: tissue-based
[40] = It is the ratio of IC50(QNB) to that of IC50(OXO-M); outline: as §2
[41] = molecular target: Muscarinic acetylcholine receptor; assay: The compound was tested in vitro for central muscarinic acetylcholine receptor affinity to displace [3H]oxotremorine-M from rat cerebral cortex; Value ranges from 34-52; format: tissue-based
[42] = molecular target: Muscarinic acetylcholine receptor; assay: The compound was tested in vitro for central muscarinic acetylcholine receptor affinity to displace [3H]quinuclidinyl benzilate from rat cerebral cortex; Value ranges from 8000-11000; format: tissue-based
[43] = molecular target: Muscarinic acetylcholine receptor; assay: The compound was tested in vitro for central muscarinic acetylcholine receptor affinity to displace [3H]oxotremorine-M from rat cerebral cortex; Value ranges from 93-190; format: tissue-based
[44] = molecular target: Muscarinic acetylcholine receptor; assay: The compound was tested in vitro for central muscarinic acetylcholine receptor affinity to displace [3H]quinuclidinyl benzilate from rat cerebral cortex; Value ranges from 14000-38000; format: tissue-based
[45] = molecular target: Muscarinic acetylcholine receptor; assay: The compound was tested in vitro for central muscarinic acetylcholine receptor affinity to displace [3H]oxotremorine-M from rat cerebral cortex; Value ranges from 1000-1900; format: tissue-based
[46] = molecular target: Muscarinic acetylcholine receptor; assay: The compound was tested in vitro for central muscarinic acetylcholine receptor affinity to displace [3H]quinuclidinyl benzilate from rat cerebral cortex; Value ranges from 60000-65000; format: tissue-based
[47] = molecular target: Muscarinic acetylcholine receptor; assay: The compound was tested in vitro for central muscarinic acetylcholine receptor affinity to displace [3H]oxotremorine-M from rat cerebral cortex; Value ranges from 78-200; format: tissue-based
[48] = molecular target: Muscarinic acetylcholine receptor; assay: The compound was tested in vitro for central muscarinic acetylcholine receptor affinity to displace [3H]quinuclidinyl benzilate from rat cerebral cortex; Value ranges from 23000-38000; format: tissue-based

Compound: COC(=O)[C@@H]1CN2CC[C@@H]1C2
- ED3 (Mus musculus [1]): >10 mg/kg
- ED3 (Mus musculus [2]): 0.41 mg/kg
- IC50 [3]: 230 nM
- IC50 [4]: 51000 nM
- Ratio [5]: 220

Compound: Cc1noc(C2CN3CCC2CC3)n1 (stereo unspecified)
- IC50 [6]: 1800 nM
- IC50 [7]: 14 nM
- Ratio [5]: 130

Compound: Cc1nnc(C2CN3CCC2CC3)o1 (stereo unspecified)
- IC50 [8]: 980 nM
- IC50 [9]: 19000 nM
- Ratio [10]: 20

Compound: Cc1nnc(C23CCN(CC2)C3)o1
- IC50 [11]: 180 nM
- IC50 [12]: 70000 nM
- Ratio [10]: 380

Compound: COC(=O)C1CN2CCC1CC2 (stereo unspecified)
- IC50 [13]: 25000 nM
- IC50 [14]: 520 nM
- Ratio [5]: 49

Compound: Cc1noc([C@@H]2CN3CCC[C@@H]2C3)n1
- IC50 [15]: 44 nM
- Ratio [5]: 55
- IC50 [16]: 2400 nM

Compound: COC(=O)[C@@H]1C[C@H]2CCCN(C2)C1
- IC50 [17]: 130 nM
- Ratio [5]: 37
- IC50 [18]: 4800 nM

Compound: Cc1noc([C@@H]2CN3CC[C@@H]2C3)n1
- ED3 (Mus musculus [1]): 0.0011 mg/kg
- ED3 (Mus musculus [2]): 0.0005 mg/kg
- IC50 [19]: 2.8 nM
- IC50 [20]: 1000 nM
- Ratio [5]: 360

Compound: Cc1noc([C@@H]2C[C@H]3CCN(C3)C2)n1
- IC50 [21]: 2400 nM
- IC50 [22]: 28 nM
- Ratio [5]: 84

Compound: Cc1nc([C@@H]2CN3CC[C@@H]2C3)no1
- IC50 [23]: 27000 nM
- IC50 [24]: 92 nM
- Ratio [5]: 290

Compound: Cc1noc([C@@H]2C[C@H]3CCCN(C3)C2)n1
- IC50 [25]: 1730 nM
- IC50 [26]: 260 nM
- Ratio [5]: 7

Compound: Cc1nc(C23CCCN(CC2)C3)no1 (stereo unspecified)
- IC50 [27]: 260 nM
- IC50 [28]: 4200 nM
- Ratio [10]: 16

Compound: COC(=O)[C@@H]1C[C@H]2CCN(C2)C1
- IC50 [29]: 77 nM
- IC50 [30]: 12000 nM
- Ratio [5]: 160

Compound: COC(=O)C12CCN(CC1)C2
- IC50 [31]: 48 nM
- Ratio [10]: 650
- IC50 [32]: 31000 nM

Compound: COC(=O)C12CCCN(CC1)C2 (stereo unspecified)
- ED3 (Mus musculus [1]): >0.3 mg/kg
- ED3 (Mus musculus [2]): 0.078 mg/kg
- IC50 [33]: 19 nM
- IC50 [34]: 6400 nM
- Ratio [5]: 340

Compound: Cc1nc(C2CN3CCC2CC3)no1 (stereo unspecified)
- IC50 [35]: 1100 nM
- IC50 [36]: 12000 nM
- Ratio [10]: 10

Compound: Cc1noc(C23CCCN(CC2)C3)n1 (stereo unspecified)
- ED3 (Mus musculus [1]): 0.018 mg/kg
- ED3 (Mus musculus [37]): 0.0029 mg/kg
- IC50 [38]: 3500 nM
- IC50 [39]: 15 nM
- Ratio [40]: 230

Compound: Cc1nnc(C23CCCN(CC2)C3)o1 (stereo unspecified)
- IC50 [41]: 42 nM
- IC50 [42]: 9400 nM
- Ratio [10]: 220

Compound: Cc1noc(C23CCN(CC2)C3)n1
- IC50 [43]: 130 nM
- IC50 [44]: 23000 nM
- Ratio [5]: 170

Compound: COC(=O)[C@@H]1C[N@@]2CCC[C@@H]1C2
- IC50 [45]: 1400 nM
- IC50 [46]: 62000 nM
- Ratio [10]: 46

Compound: Cc1nnc([C@@H]2CN3CC[C@@H]2C3)o1
- IC50 [47]: 120 nM
- Ratio [10]: 240
- IC50 [48]: 29000 nM
